Screening results: PubChem BioAssay, The Scripps Research Institute Molecular Screening Center
SIAE inh: human SIAE inhibitors, primary screen, biochemical, fluorescence polarization, FP-Rh probe, 1536-well HTS; inhibition, % at 9.66 µM; Sialate O-acetylesterase (Homo sapiens), Q9HAT2; 370,000 tested, 0.69% active; SIAE FP-Rh probe binding;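 active = inhibition above a cutoff: mean of compounds within the control limits plus 3 SD of those, cut at about 17% in these data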
rCAG binder: binders of r(CAG) RNA repeats, primary screen, biochemical, fluorescence; r(CAG) RNA repeat, TO-PRO-1 dye displacement fluorescence; inhibition, % at 3 µM; 370,000 tested, 1.3% active; AID 651821, 2012;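 active = inhibition above the plate cutoff, the mean of all test compounds on that plate plus 3 SD, cut at about 35% in these data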;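 note: higher means more dye released from RNA so lower well fluorescence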
PRMT1 FP inh: PRMT1 methyltransferase inhibitors, primary screen, biochemical, fluorescence polarization; recombinant PRMT1, activity-based probe fluorescence polarization; inhibition, % at 2.79 µM; AID 652257, 2013; Protein arginine N-methyltransferase 1 (Homo sapiens), Q99873; 370,000 tested, 1.3% active;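 active = inhibition above about 21% made by adding two undisclosed values, limit read from the data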
Target sequence (Q99873 whole entry, looked up): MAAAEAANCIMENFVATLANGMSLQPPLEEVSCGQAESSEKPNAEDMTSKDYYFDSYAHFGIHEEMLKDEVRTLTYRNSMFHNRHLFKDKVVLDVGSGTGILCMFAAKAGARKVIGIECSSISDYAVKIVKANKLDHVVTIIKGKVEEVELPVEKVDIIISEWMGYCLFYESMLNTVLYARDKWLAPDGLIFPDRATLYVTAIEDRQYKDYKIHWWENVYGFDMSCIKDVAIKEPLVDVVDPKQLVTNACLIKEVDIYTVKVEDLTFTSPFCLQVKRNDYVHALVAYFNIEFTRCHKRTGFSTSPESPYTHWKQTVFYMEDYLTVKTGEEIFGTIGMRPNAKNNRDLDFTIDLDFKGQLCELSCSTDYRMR
HTRA1 inh: HTRA1 serine protease inhibitors, primary screen, biochemical, fluorescence polarization, HTS. recombinant HTRA1, FP-rhodamine activity-based probe. inhibition, % at 5.96 µM. 340,000 tested, 0.5% active. AID 504803, 2011; in the data active = inhibition above about 36%
ABHD4 inh: ABHD4 inhibitors, primary screen, biochemical, fluorescence polarization, mouse; (Lyso)-N-acylphosphatidylethanolamine lipase (Mus musculus), Q8VD66; purified mABHD4, FP-Rh probe fluorescence polarization; inhibition, % at 8.92 µM; 370,000 tested, 0.54% active;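 active = inhibition exceeding the mean over every tested compound plus 3 SD, cut at about 30% in these data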
Target sequence (Q8VD66 whole entry, looked up): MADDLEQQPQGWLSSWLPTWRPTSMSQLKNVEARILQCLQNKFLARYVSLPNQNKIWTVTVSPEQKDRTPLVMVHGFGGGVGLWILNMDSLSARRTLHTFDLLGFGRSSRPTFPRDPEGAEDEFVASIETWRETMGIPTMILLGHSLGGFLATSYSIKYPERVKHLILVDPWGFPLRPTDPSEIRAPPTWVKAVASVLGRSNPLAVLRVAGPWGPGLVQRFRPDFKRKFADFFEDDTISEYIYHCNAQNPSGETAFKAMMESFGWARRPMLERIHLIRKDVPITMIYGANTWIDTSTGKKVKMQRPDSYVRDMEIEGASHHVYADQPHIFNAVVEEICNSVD
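Material: mouse ABHD4 enzyme, wild type; Benchmarks: S159A mutant high control, sample median low control; Buffer or medium: HEPES pH 7.0, NaCl, Pluronic buffer; Signal: fluorescence polarization; Read-out: percent inhibition of probe binding, normalized to plate controls; Timing: pre-incubation 45 min, probe exposure 60 min, at 25 °C; Dosing: 8.92 µM, single dose.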
HTRA1 conf: HTRA1 protease inhibitors, retest, confirmation, biochemical, fluorescence polarization; shares compounds with HTRA1 inh; 1,600 tested, 66% active; AID 540248, 2011; inhibition, % at 5.96 µM; recombinant HTRA1, FP-rhodamine activity-based probe;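 active = mean inhibition over three repeats above a set limit taken from the earlier primary screen, cut at about 37% in these data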;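 note: inhibitors block probe binding so polarization drops and inhibition rises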
Each line names hits and unclear results; the compound was inactive in the other large screens (follow-up assays come after a bar, where shown). Compounds with a hit are over-represented: about 3.3% of the library has one in this group of screens.

NNc1ccc([N+](=O)[O-])c2[nH][nH]c(=O)c12	rCAG binder 41.6, PRMT1 FP inh 40.1, HTRA1 inh 52.4, ABHD4 inh 53.8 | HTRA1 conf 49.0
Cc1ccc(S(=O)(=O)N2[C@@H](c3ccc(C#N)cc3)C(C(=O)O)=C[C@H]2C(C)(C)C)cc1	none
CCOC(=O)C1CCCN(C2CC(=O)N(c3ccc(C)cc3)C2=O)C1 (stereo unspecified)	none
COc1ccc(OC)c(/C=N/NC(=O)C(=O)N2CCCCCC2)c1	HTRA1 inh 42.5 | HTRA1 conf inactive
CN1CCN(CC(=O)N2CCn3c4c(c5cc(C6CCCCC6)ccc53)CCCC42)CC1 (stereo unspecified)	HTRA1 inh 41.5 (no result: SIAE inh, rCAG binder, PRMT1 FP inh, ABHD4 inh) | HTRA1 conf 53.9
CCNc1ccc(Br)cc(C(=O)/C=C/c2ccc(Cl)cc2)c1=O	HTRA1 inh 62.9 (no result: SIAE inh, rCAG binder, PRMT1 FP inh, ABHD4 inh) | HTRA1 conf inactive
O=C1CCCC2=C1C(c1ccc(Cl)cc1)C1C(=O)c3ccccc3C1=N2 (stereo unspecified)	HTRA1 inh 38.5 | HTRA1 conf inactive
Cc1ccc(Oc2ccc(S(=O)(=O)Nc3ccc(C(=O)O)cc3)cc2)cc1	none
CCCCCCCCCCCCCCCCn1cc[n+](CC(C)=O)c1	HTRA1 inh 72.0 (no result: SIAE inh, rCAG binder, PRMT1 FP inh, ABHD4 inh) | HTRA1 conf 85.6
O/C=c1\ccc2cccc3nc(C(F)(F)F)nc1c23	PRMT1 FP inh 40.1, HTRA1 inh 43.0 | HTRA1 conf 99.4
O=C(NC1CCCCC1)C(c1ccc(O)c(O)c1)N(C(=O)Cn1nnc2ccccc21)c1cccc(O)c1 (stereo unspecified)	HTRA1 inh 47.5 | HTRA1 conf 49.2
O=C(O)c1cccc2cccc(-c3c4ccc(=O)c(O)c-4oc4c(O)c(O)ccc34)c12	SIAE inh 36.5, rCAG binder 91.8, PRMT1 FP inh 32.2, HTRA1 inh 50.1, ABHD4 inh 47.8 | HTRA1 conf 50.0
Cc1cc(N2CCNC[C@H]2C)ccc1N1CCN(Cc2ccccc2)[C@@H](C)C1	none (no result: HTRA1 inh)
Cc1cc(Cl)ccc1OCCCC(=O)NNC(=O)c1ccccc1O	HTRA1 inh 38.8 | HTRA1 conf 52.0
O=C1C=CC(=O)C(CNc2ccc(C(=O)OCc3ccccc3)cc2)=C1	HTRA1 inh 42.0, ABHD4 inh 36.2 | HTRA1 conf inactive
Cn1nnnc1N=N/C(=N/Nc1ccccc1)c1ccccc1	HTRA1 inh 42.2 | HTRA1 conf inactive
c1ccc(N2CCN(c3nc(-c4ccccn4)nc4ccccc34)CC2)cc1	HTRA1 inh 40.2 | HTRA1 conf inactive
Cc1cc(SCC(=O)N/N=C/c2ccc(O)c(O)c2O)c(C)cc1Br	SIAE inh 34.9, rCAG binder 55.1, PRMT1 FP inh 35.2, HTRA1 inh 62.4, ABHD4 inh 50.4 | HTRA1 conf 67.4
N#CC1=C(N)Oc2c(ccc3cccnc23)C1c1ccccc1 (stereo unspecified)	HTRA1 inh 41.2 | HTRA1 conf inactive
Nc1c(C(=O)O)ccc2c1C(=O)c1ccccc1C2=O	none
C=CCN1C(=O)c2n[nH]c(C(C)C)c2C1c1ccc(C)cc1 (stereo unspecified)	none (no result: HTRA1 inh)
Cc1ccc(Nc2c(-c3ccccn3)nc3cccc(C)n23)cc1	HTRA1 inh 62.3 | HTRA1 conf 66.6
CCN(C[C@H]1[C@@H](c2ccc(C3=CCCC3)cc2)[C@H](CO)N1C(=O)c1cccnc1)S(=O)(=O)c1ccccc1[N+](=O)[O-]	none (no result: HTRA1 inh)
CCN1CCc2c(sc(NC(=O)c3ccc(S(=O)(=O)N4CCOCC4)cc3)c2C(=O)OC)C1	HTRA1 inh 38.0 | HTRA1 conf inactive
N/C(=N\OC(=O)CN1C(=O)c2ccccc2C1=O)c1ccc(Br)cc1	none
CCCCCCCCN1C(=O)[C@@H](CC(=O)NCCCOC)C[C@@]2(C(=O)OC)C1=C[C@H](C1CCCC1)O[C@@H]2C	none (no result: HTRA1 inh)
CCOC(=O)C1(C)CCCN(C(=O)c2cccc(C(F)(F)F)c2)C1 (stereo unspecified)	none (no result: HTRA1 inh)
CC1=CC2=NC(=O)/C(=C\c3cc(C)n(-c4ccccc4F)c3C)C(=N)N2O1	none
COc1cccc(-c2cc(C(C)=O)c3n(c2=O)CCC3)c1OC	none (no result: HTRA1 inh)
O=C(COC(=O)Cc1cccs1)Nc1ccccc1F	none
O=S(=O)(Nc1cccnc1Cl)c1ccc(F)cc1	none
Nc1ccccc1NC1CCCCC1	HTRA1 inh 40.9 | HTRA1 conf 48.3
CCC(c1ccc(O)c(O)c1)C(CC)c1ccc(O)c(O)c1 (stereo unspecified)	HTRA1 inh 59.5 (no result: SIAE inh, rCAG binder, PRMT1 FP inh, ABHD4 inh) | HTRA1 conf 67.6
COc1ccc(CN(C)CC(=O)Nc2cccc(S(N)(=O)=O)c2)c(OC)c1OC	none
O=C(N/N=C/c1c(O)ccc2ccccc12)c1ccc[n+](CCO)c1	HTRA1 inh 52.5 | HTRA1 conf 49.8
Fc1cccc(Cc2c(-c3ccc(Cl)cc3)nc3c(Cl)cc(C(F)(F)F)cn23)c1	none (no result: HTRA1 inh)
Clc1ccc2c(N/N=C/c3cccnc3)ccnc2c1	none
CCn1c(C)nc2cc(C(=O)N/N=C(\C)c3ccc(OC)cc3O)ccc21	HTRA1 inh 40.0 | HTRA1 conf inactive
Cn1nccc1C(=O)N/N=C/c1c(O)ccc2ccccc12	HTRA1 inh 54.6 | HTRA1 conf 54.2
O=C(NC(C(=O)N/N=C/c1c2ccccc2cc2ccccc12)c1n[nH]c(=O)c2ccccc12)c1ccccc1 (stereo unspecified)	HTRA1 inh 40 | HTRA1 conf inactive
CC1(C(=O)NCc2cccc(C(F)(F)F)c2)CCN1Cc1cc2ccccc2o1 (stereo unspecified)	none (no result: HTRA1 inh)
O=C1C=CC(=O)N1Cc1ccncc1	none
Cc1cccc(NC(=O)COC(=O)c2ccc(C)c(S(=O)(=O)N3CCCCC3)c2)c1	none
CN(C)c1ccc(N/C=C/C(=O)c2ccc(F)cc2)cc1	HTRA1 inh 53.0 (no result: SIAE inh, rCAG binder, PRMT1 FP inh, ABHD4 inh) | HTRA1 conf inactive
CCc1ccc(N(CC(=O)N2CCCC2)S(C)(=O)=O)cc1	none
CC(=O)Nc1ccc(NC(=O)C(C)OC(=O)c2ccc(S(=O)(=O)N3CCCCC3)cc2)cc1 (stereo unspecified)	none
O=C(CSc1nnc(CNc2ccc(Cl)cc2)o1)Nc1nc2c(s1)CCCC2	HTRA1 inh 38.5 | HTRA1 conf inactive
Cc1cc2ccccc2n1CCNC(=O)COc1ccccc1	HTRA1 inh 49.1 | HTRA1 conf inactive
Cc1nc(N)sc1N=Nc1ccccc1C(F)(F)F	HTRA1 inh 40.0 | HTRA1 conf inactive
O=C(Cc1ccccc1F)N1CCC(n2nnc3ncccc32)CC1	none (no result: HTRA1 inh)
CC(=O)c1cccc(S(=O)(=O)NC2CCCCCC2)c1	none
O=C(O)c1ccc(N/N=C/C=C/c2ccccc2[N+](=O)[O-])cc1	none
